Screens (PubChem BioAssay)
Shown are actives, neighbours in structure and some others; about 3.7% of the full set was active somewhere.
hERG rescue: hERG rescue from dofetilide block, primary screen, cell-based, CHO-hERG, FluxOR thallium flux, dofetilide IC70; 0.51% of 310,000 active; dofetilide IC70 present; activation (rescue from dofetilide block), less the hit threshold, % at 10 µM;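 active means activation above the mean of controls blocked by dofetilide plus 5 SD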;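 further: thallium influx through hERG after potassium depolarization seen as dye fluorescence rise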
KCNQ1 inh: inhibitors of human KCNQ1 channel, primary screen, cell-based, thallium flux, high-throughput | 1.3% of 310,000 active | Potassium voltage-gated channel subfamily KQT member 1 (Homo sapiens), P51787 | AID 2642, 2010 | B-score at 10 µM | CHO-K1 KCNQ1, FluxOR thallium flux fluorescence; hits give high values;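 active means compounds whose thallium flux B-score, printed positive for inhibition, exceeds three library SD while starting fluorescence stays within three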;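 further: channel opened by potassium depolarization with thallium stimulus after 20 min compound exposure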
KCNQ1 act: potentiators or activators of KCNQ1 channel, primary screen, cell-based, thallium flux, high-throughput; Potassium voltage-gated channel subfamily KQT member 1 (Homo sapiens), P51787; 0.35% of 310,000 active; B-score at 10 µM; CHO-K1 KCNQ1, thallium flux FluxOR fluorescence; hits give high values;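 active means fluorescence ratio B-score, a plate-corrected score, at least three library SD, with initial intensity B-score within 5 SD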
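Doses: Single concentration per compound, DMSO matched to controls | Test system: KCNQ1-transfected CHO-K1 cells | Timing: 90 min dye loading and 20 min compound exposure, both at room temperature | Measured by: Kinetic FluxOR thallium fluorescence, 10-s 1-Hz baseline, 110-s post-stimulus read | Medium: Assay buffer with matched DMSO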
Kir21 block: inhibitors of mouse Kir2.1 inward-rectifier potassium channel; Inward rectifier potassium channel 2 (Mus musculus), P35561; B-score at 10 µM; 0.85% of 310,000 active; HEK293-Kir2.1, FluxOR thallium flux fluorescence; hits give low values;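 active means fluorescence ratio B-score at or below minus 3 SD of library scores, with starting-brightness B-score within 2 SD, cut at about -4.2 in these data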;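 further: channel flux triggered by added potassium and thallium sulfate stimulus; B-score of peak minus minimum fluorescence over baseline after thallium stimulus; more negative B-score means stronger Kir2.1 block with less thallium influx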
Target sequence (P35561 whole entry, looked up): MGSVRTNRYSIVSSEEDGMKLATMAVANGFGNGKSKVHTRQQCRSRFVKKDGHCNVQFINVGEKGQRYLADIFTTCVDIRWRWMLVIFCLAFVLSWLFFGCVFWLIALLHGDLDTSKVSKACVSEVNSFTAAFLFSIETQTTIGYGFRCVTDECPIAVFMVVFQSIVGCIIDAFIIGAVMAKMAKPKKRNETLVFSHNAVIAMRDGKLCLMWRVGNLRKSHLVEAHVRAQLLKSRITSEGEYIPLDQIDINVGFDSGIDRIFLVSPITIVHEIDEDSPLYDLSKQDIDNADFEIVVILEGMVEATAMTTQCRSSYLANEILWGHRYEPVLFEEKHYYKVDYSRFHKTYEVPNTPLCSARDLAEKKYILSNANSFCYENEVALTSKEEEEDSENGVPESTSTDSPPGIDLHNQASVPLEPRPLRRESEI
KCNK9 inh: KCNK9 potassium channel inhibitors, primary screen, HEK293 cells, thallium flux. Potassium channel subfamily K member 9 (Homo sapiens), Q9NPC2. B-score at 10 µM. 1.2% of 310,000 active. FluxOR thallium flux fluorescence; hits give low values;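 active means ratio B-score over 3 SD below the library mean, with starting fluorescence within 5 SD of its mean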;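 further: negative B-score means less thallium flux so channel inhibition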
KCNK3 inh: human KCNK3 channel inhibitors, primary screen, CHO cells, FluxOR thallium flux, B-score | Potassium channel subfamily K member 3 (Homo sapiens), O14649 | FluxOR fluorescence; hits give low values | 0.84% of 340,000 active | B-score at 10 µM;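 active means B-score under library mean minus 4 SD, starting fluorescence ratio at most library mean plus 5 SD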;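 further: more negative B-score means stronger inhibition of thallium flux through KCNK3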
KCNK9 block conf: KCNK9 potassium channel inhibitors, confirmation, HEK293 cells, thallium flux, duplicate; shares compounds with KCNK9 inh; FluxOR thallium flux fluorescence; inhibition, % at 10 µM; 43% of 4,900 active;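 active means thallium signal inhibited by more than 5 SD of the compound-free buffer control wells, on both duplicate plates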;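 further: 0% = assay buffer control wells without compound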
Kir21 sel: mouse Kir2.1 channel inhibition, confirmation, selectivity assay for KCNK9 modulator project, cell-based, HEK293, thallium flux | shares compounds with KCNK9 inh | inhibition, % at 10 µM | Kir2.1 cells, FluxOR thallium flux fluorescence | 4% of 4,900 active;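 active means thallium signal drop more than 5 SD beyond the mean of the no-compound control wells, seen in both duplicate plates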;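 further: signal is fluorescence rise after thallium addition divided by baseline fluorescence; plate controls were assay buffer only for no effect and full block by chlorpromazine control for full effect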
HEK293 Tl ctr: thallium flux in non-induced HEK293 cells, confirmation, counter-screen for KCNK9 inhibitor project, cell-based, second counter screen, non-induced KCNK9-HEK293. shares compounds with KCNK9 inh. inhibition, % at 10 µM. FluxOR thallium flux. AID 492997, 2010. 40% of 4,900 active;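 active means thallium signal drop beyond 5 SD of the untreated control mean, on both duplicate plates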;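 further: plate controls were buffer only IC0 wells for no effect and SID17386958 at its maximal inhibitory level for full effect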
* hit, by the source's call; i = inactive; · = not tested or not shown.

SMILES | hERG rescue | KCNQ1 inh | KCNQ1 act | Kir21 block | KCNK9 inh | KCNK3 inh | KCNK9 block conf | Kir21 sel | HEK293 Tl ctr
Cn1nc(C(C)(C)C)cc1NC(=O)Nc1ccc(F)cc1F | -8 | i | i | 0.59 | i | i | · | · | ·
COc1cccc(C(=O)NCC(c2ccco2)N2CCc3ccccc3C2)c1 (stereo unspecified) | -6 | i | i | 0.14 | -10* | i | 38%* | i | i
O=C(CSc1nc2nc(-c3cccs3)cc(C(F)(F)F)c2c(=O)[nH]1)Nc1c(F)c(F)c(F)c(F)c1F | -13 | 10* | i | 0.17 | i | i | i | i | i
CN(C)CCC(=O)N1c2ccccc2Sc2ccc(C(F)(F)F)cc21 | -14 | i | i | -0.69 | i | i | · | · | ·
O=C(NC12CC3CC(CC(C3)C1)C2)c1ccccc1 | -9 | i | i | -1.6 | i | i | · | · | ·
O=C(COC(=O)Cn1cnc2ccccc21)Nc1ccc(F)c(F)c1 | · | · | · | · | · | i | · | · | ·
Cc1ccc(S(=O)(=O)NC(=O)c2ccc(-c3ccc(C)c4ccccc34)o2)cc1 | -19 | i | i | 0.46 | i | i | i | i | i
Cc1ccc(C)c(N2CCN(C3CCCC(C)C3)CC2)c1 (stereo unspecified) | -13 | i | i | -0.44 | i | i | i | i | i
CCOC(=O)c1c(-c2cccc([N+](=O)[O-])c2)csc1NC(=O)C1CC1 | -8 | i | i | -0.76 | -8.3* | i | 24%* | i | 24%*
Clc1ccc(CSc2snnc2-c2ccccc2)c(Cl)c1 | -17 | 7* | i | -2 | i | i | i | i | 25%*
COc1ccc(CN2[C@@H](CC(=O)O)c3ccc(C(F)(F)F)cc3S2(=O)=O)cc1 | -3 | i | i | -0.26 | i | · | · | · | ·
O=c1c2ccccc2ncn1CCCSc1ccccc1 | -10 | i | i | 1.8 | i | i | i | i | 30%*
CCCCn1c(-c2cccc3ccccc23)nc2cc3[nH]c(=O)c(C(C)C)nc3cc21 | -7 | i | i | -0.91 | -11* | i | 54%* | i | i
O=C(CCn1cccn1)Nc1ccc(-c2ccno2)cc1 | -11 | i | i | 0.98 | i | i | · | · | ·
CC(=O)N1N=C(c2ccc(Cl)cc2)OC1c1ccc(C(C)C)cc1 (stereo unspecified) | -6 | 6* | i | 2.3 | i | i | i | i | 27%*
O=C1NC[C@H](Cc2ccccc2)N(C[C@H]2CCCN2C[C@H](Cc2ccccc2)N2C[C@H](Cc3ccccc3)N(CC3CCCCC3)C(=O)C2=O)C1=O | · | · | · | · | · | i | · | · | ·
N#CC1(NC(=O)CN2C(=O)c3ccc([N+](=O)[O-])cc3C2=O)CCCCC1 | -7 | i | i | 0.56 | i | i | · | · | ·
Cc1c(N=NC2=C(O)CC(C)(C)CC2=O)cc2c(c1[N+](=O)[O-])C(C)(C)CC2(C)C | -11 | 6* | i | 0.67 | i | i | i | i | i
C=CCC1(CC=C)CCCN1C(=O)c1cc(COc2cccc(C(F)(F)F)c2)on1 | -12 | i | i | -1.1 | i | i | i | i | i
Cc1cc(C)c2nc(NNC(=O)c3ccc(S(=O)(=O)N4CCCCC4)cc3)sc2c1 | -12 | i | i | 0.09 | i | i | i | i | i
Cc1cccc(NCc2ccc(N(C)C)cc2)n1 | 0 | i | i | 1.1 | i | i | · | · | ·
Cc1cccc([N+](=O)[O-])c1NC(=O)CN(Cc1ccccc1)Cc1ccccc1 | -6 | i | i | -0.17 | -8.8* | i | 30%* | i | 37%*
O=C(c1cccs1)c1no[n+]([O-])c1C(=O)c1cccs1 | -33 | 9* | i | -11 | -11* | i | 44%* | 36%* | 52%*
CCOc1ccccc1NC(=O)n1ncc2c(C)cccc21 | -12 | i | i | -2.2 | -13* | i | i | i | 40%*
COc1c(C)cc(C(=O)C2CCCN(C(=O)c3csc(C)n3)C2)cc1C (stereo unspecified) | -6 | i | i | 1.4 | i | i | · | · | ·
SMILES | hERG rescue | KCNQ1 inh | KCNQ1 act | Kir21 block | KCNK9 inh | KCNK3 inh | KCNK9 block conf | Kir21 sel | HEK293 Tl ctr
O=C(NCCCn1cccn1)C1CCC(=O)N(CCc2ccccc2)C1 (stereo unspecified) | -7 | i | i | 0.08 | i | i | · | · | ·
O=C(CCCCCCCC(=O)NNC(=O)Nc1ccccc1)NNC(=O)Nc1ccccc1 | -5 | i | i | 1.2 | i | i | · | · | ·
c1ccc(CSc2snnc2-c2ccccc2)cc1 | -6 | i | i | -2.1 | i | i | · | · | ·
C=C(C)C(=O)OCC(=O)NCc1ccccc1 | -10 | i | i | 0.14 | i | i | · | · | ·
COc1ccc(Nc2c3c(nc4ccccc24)CCCC3)cc1OC | -7 | i | i | 0 | i | i | · | · | ·
COc1cc(OC)nc(Oc2ccccc2C(=O)Oc2ccc(Cl)cc2)n1 | 1 | i | i | 0 | -9* | i | 44%* | i | 39%*
O=C(O)CC(=O)Nc1cc(Cl)ccc1O | -1 | i | i | 0.37 | i | i | · | · | ·
CCOC(=O)c1ccc(N[C@@H]2CCN3C(=O)c4ccccc4[C@@H]3C[C@H]2O)cc1 | · | · | · | · | · | i | · | · | ·
O=C(Nc1nc(-c2cc(Cl)sc2Cl)cs1)c1cccs1 | -13 | i | i | 0.94 | -8.9* | -12* | 50%* | i | i
